Experimental data: ChEMBL document CHEMBL4364329, “Prodrug Activation by a Viral Protease: Evaluating Combretastatin Peptide Hybrids To Selectively Target Infected Cells” (ACS Med Chem Lett, 2019)
Non-standard residues stand in square brackets, D forms with d. Residues, ends and D or L forms follow the SMILES beside them. ξ: configuration not given here. *: point of attachment. X1 = COc1ccc(/C=C\c2cc(OC)c(OC)c(OC)c2)cc1N*; 2Abz = Nc1ccccc1C(=O)O; ξNle = CCCCC(N)C(=O)O; Bz = O=C(c1ccccc1)*

Assays:
[1] = Cytotoxicity against human HuH7 cells assessed as reduction in cell viability measured after 72 hrs by cell titer blue assay; format: cell-based, Huh-7
[2] = Ratio of compound CC50 to CA4 CC50 for human HuH7 cells measured after 72 hrs by cell titer blue assay; format: ADME, cell-based, Huh-7
dengue virus type 2 [3] = experiment: Antiviral activity against wild type Dengue virus serotype 2 infected in human HuH7 cells assessed as reduction in viral titer at 25 uM measured after 24 hrs by Cell-Titer Glo luminescent assay relative to control; format: functional; conditions: Huh-7, 24 h
Procedure, shortened: (§1)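 Cells treated 24 h before titer readout; virus-containing supernatant split into duplicates, plaques counted and averaged, reduction calculated versus untreated blank; single-point experiment.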

Genome polyprotein [4] = biological target: T1, Genome polyprotein (dengue virus type 2, UniProt P29990); experiment: Prodrug activation assessed as Dengue virus serotype 2 NS2B-NS3 protease expressed in Escherichia coli BL21 lambda (DE3) cells-mediated compound hydrolysis in TRIS buffer at pH 9 at 500 uM incubated for 2 hrs by HPLC-UV analysis; conditions: dengue virus type 2, pH 9, 2 h
Procedure, shortened: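 DENV protease at 1 μM with substrate at 500 μM in pH 9 buffer, incubated 2 h at 37 °C; fraction hydrolysed determined, triplicate wells.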

[5] = Cytotoxicity against human HeLa cells assessed as reduction in cell viability measured after 72 hrs by cell titer blue assay; format: cell-based
HeLa [6] = experiment: Ratio of compound CC50 to CA4 CC50 for human HeLa cells measured after 72 hrs by cell titer blue assay; format: ADME, cell-based
[7] = Cytotoxicity against human HuH7 cells assessed as reduction in cell viability measured after 24 hrs by cell titer blue assay; format: cell-based, Huh-7
dengue virus type 2 [8] = experiment: Antiviral activity against wild type Dengue virus serotype 2 infected in human HuH7 cells assessed as reduction in viral titer measured after 24 hrs by Cell-Titer Glo luminescent assay; format: functional, organism-based; conditions: Huh-7, 24 h
HeLa [9] = experiment: Cytotoxicity against human HeLa cells assessed as cell doubling time by cell titer blue assay; format: cell-based
Huh-7 [10] = experiment: Cytotoxicity against human HuH7 cells assessed as cell doubling time by cell titer blue assay; format: cell-based
Zika virus [11] = experiment: Antiviral activity against Zika virus infected in human HuH7 cells assessed as reduction in viral titer at 5 uM measured after 24 hrs by Cell-Titer Glo luminescent assay relative to control; format: functional; conditions: Huh-7, 24 h
Procedure, shortened: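 Readout began after 24 h. This was a single-point experiment. Virus-containing supernatant was aliquoted in duplicate, plaques were counted and averaged, and reduction was calculated against an untreated blank.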

Huh-7 [12] = experiment: Cytotoxicity against human HuH7 cells assessed as induction of mitosis after 24 hrs; format: cell-based; conditions: huh-7, 24 h
Zika virus [13] = experiment: Antiviral activity against Zika virus infected in human HuH7 cells assessed as reduction in viral titer at 50 uM measured after 24 hrs by Cell-Titer Glo luminescent assay relative to control; format: functional; conditions: Huh-7, 24 h; procedure, shortened: as §1
Trypsin = Trypsin (Homo sapiens, UniProt P07477+P07478+P35030); experiment: Prodrug activation assessed as trypsin (unknown origin)-mediated compound hydrolysis in TRIS buffer at pH 9 at 100 uM incubated for 2 hrs; format: protein assay; conditions: pH 9, 2 h
Genome polyprotein [14] = biological target: T1, Genome polyprotein; experiment: Inhibition of Dengue virus serotype 2 NS2B-NS3 protease expressed in Escherichia coli BL21 lambda (DE3) cells preincubated with enzyme for 15 mins followed by 2-Abz-Nle-Lys-Arg-Arg-Ser-(3-NO2)-Tyr-NH2 FRET substrate addition measured for 15 mins by fluorescence analysis
Genome polyprotein [15] = biological target: T1, Genome polyprotein; experiment: Inhibition of Dengue virus NS2B-NS3 protease using FRET Abz-Nle-Lys-Arg-Arg-Ser-3-(NO2)Tyr as substrate

| Structure (SMILES) | CC50 at 72 h [1] [nM] | selectivity ratio at 72 h [2] | inhibition at 25 µM (dengue virus type 2 [3]) [%] | Drug metabolism (Genome polyprotein [4]) | CC50 at 72 h [5] [nM] | Ratio (HeLa [6]) | CC50 at 24 h [7] [µM] | EC50 (dengue virus type 2 [8]) [nM] | Time (HeLa [9]) [h] | Time (Huh-7 [10]) [h] | inhibition at 5 µM (Zika virus [11]) [%] | Activity (Huh-7 [12]) | inhibition at 50 µM (Zika virus [13]) [%] | Drug metabolism (Trypsin) | IC50 (Genome polyprotein [14]) [µM] | IC50 (Genome polyprotein [15]) [µM] |
| --- | --- | --- | --- | --- | --- | --- | --- | --- | --- | --- | --- | --- | --- | --- | --- | --- |
| COc1ccc(/C=C\c2cc(OC)c(OC)c(OC)c2)cc1NC(=O)CNC(=O)[C@H](CCCNC(=N)N)NC(=O)[C@H](CCCCN)NC(=O)c1ccccc1 | 172 | 20 to 2000 | 53 | 32% | 78.2 | 20 to 2000 | > 100 | – | – | – | – | – | – | – | – | – |
| COc1ccc(/C=C\c2cc(OC)c(OC)c(OC)c2)cc1O [COMBRETASTATIN A4] | 1.05 | – | – | Metabolite_Notdetected | 0.428 | – | 38.3 | 870 | 24 | 48 | 70 | Toxic | – | – | – | – |
| COc1ccc(/C=C\c2cc(OC)c(OC)c(OC)c2)cc1NC(=O)[C@H](CO)NC(=O)[C@H](CCCNC(=N)N)NC(=O)[C@H](CCCNC(=N)N)NC(=O)c1ccccc1 | 23.1 | 20 to 2000 | 51 | 3.4% | 29.2 | 20 to 2000 | > 100 | – | – | – | – | – | 92 | Metabolite_Detected | 25 | – |
| COc1ccc(/C=C\c2cc(OC)c(OC)c(OC)c2)cc1NC(=O)CNC(=O)[C@H](CCCNC(=N)N)NC(=O)[C@H](CCCNC(=N)N)NC(=O)c1ccccc1 | 26.6 | 20 to 2000 | 84 | 39% | 7.2 | 20 to 2000 | 88.6 | – | – | – | – | – | – | – | – | – |
| COc1ccc(/C=C\c2cc(OC)c(OC)c(OC)c2)cc1NC(=O)CCNC(=O)[C@H](CCCNC(=N)N)NC(=O)[C@H](CCCNC(=N)N)NC(=O)c1ccccc1 | 156 | 20 to 2000 | 57 | 6.7% | 952 | 20 to 2000 | 190 | – | – | – | – | – | – | – | – | – |
| COc1ccc(/C=C\c2cc(OC)c(OC)c(OC)c2)cc1NC(=O)[C@H](C)NC(=O)[C@H](CCCNC(=N)N)NC(=O)[C@H](CCCNC(=N)N)NC(=O)c1ccccc1 | 191 | 20 to 2000 | 57 | 36% | 65.7 | 20 to 2000 | 111 | – | – | – | – | – | – | – | – | – |
| COc1ccc(/C=C\c2cc(OC)c(OC)c(OC)c2)cc1NC(=O)[C@H](CCCNC(=N)N)NC(=O)[C@@H](N)CCCNC(=N)N | – | – | – | – | – | – | – | – | – | – | – | – | – | – | – | 6.3 |
| COc1ccc(/C=C\c2cc(OC)c(OC)c(OC)c2)cc1NC(=O)CNC(=O)CNC(=O)[C@H](CCCNC(=N)N)NC(=O)[C@H](CCCNC(=N)N)NC(=O)c1ccccc1 (Bz-RRGG-X1) | 24 | 20 to 2000 | 55 | 42% | 19.5 | 20 to 2000 | 59.7 | – | – | – | – | – | – | Metabolite_Detected | – | – |
| CCCCC(NC(=O)c1ccccc1N)C(=O)N[C@@H](CCCCN)C(=O)N[C@@H](CCCNC(=N)N)C(=O)N[C@@H](CCCNC(=N)N)C(=O)N[C@@H](CO)C(=O)N[C@@H](Cc1ccc(O)cc1)C(N)=O (stereo partly drawn) (H-[2Abz][ξNle]KRRSY-NH2) | – | – | – | 94% | – | – | – | – | – | – | – | – | – | – | – | – |
| COc1ccc(/C=C\c2cc(OC)c(OC)c(OC)c2)cc1N | 3.93 | 20 to 2000 | 66 | Metabolite_Notdetected | 1.47 | 20 to 2000 | > 100 | – | – | – | 84 | – | – | – | – | – |
| COc1ccc(/C=C\c2cc(OC)c(OC)c(OC)c2)cc1NC(=O)CN | 26.9 | 20 to 2000 | 69 | Metabolite_Notdetected | 37.7 | 20 to 2000 | 173 | – | – | – | – | – | – | – | – | – |
| COc1ccc(/C=C\c2cc(OC)c(OC)c(OC)c2)cc1NC(=O)[C@H](C)N | 6.03 | 20 to 2000 | 64 | Metabolite_Notdetected | 6.69 | 20 to 2000 | 123 | – | – | – | – | – | – | – | – | – |
| COc1ccc(/C=C\c2cc(OC)c(OC)c(OC)c2)cc1NC(=O)[C@H](C)NC(=O)[C@H](CCCNC(=N)N)NC(=O)[C@H](CCCCN)NC(=O)c1ccccc1 | 71.6 | 20 to 2000 | 69 | 5.2% | 24.6 | 20 to 2000 | > 100 | – | – | – | – | – | – | – | – | – |
| COc1ccc(/C=C\c2cc(OC)c(OC)c(OC)c2)cc1NC(=O)[C@H](CO)NC(=O)[C@H](CCCNC(=N)N)NC(=O)[C@H](CCCCN)NC(=O)c1ccccc1 | 134 | 20 to 2000 | 61 | 6.3% | 61.8 | 20 to 2000 | 77.9 | – | – | – | – | – | – | – | – | – |
